ChEMBL document CHEMBL3351667, “A chemical tuned strategy to develop novel irreversible EGFR-TK inhibitors with improved safety and pharmacokinetic profiles” (J Med Chem, 2014)
Blank lines part the entries; values can stand above or below the compound they belong to.

Legend:
[1] = target: Epidermal growth factor receptor (Homo sapiens, UniProt P00533, T790M); type: protein assay
A-431 = experiment: cells; type: functional, cell-based; conditions: Homo sapiens, A-431, 48 h
[2] = target: Receptor tyrosine-protein kinase erbB-2 (Homo sapiens, UniProt P04626); experiment: Inhibition of wild type HER2 (unknown origin) incubated for 5 mins by HTRF assay
Receptor tyrosine-protein kinase erbB-2, sequence (P04626 whole entry): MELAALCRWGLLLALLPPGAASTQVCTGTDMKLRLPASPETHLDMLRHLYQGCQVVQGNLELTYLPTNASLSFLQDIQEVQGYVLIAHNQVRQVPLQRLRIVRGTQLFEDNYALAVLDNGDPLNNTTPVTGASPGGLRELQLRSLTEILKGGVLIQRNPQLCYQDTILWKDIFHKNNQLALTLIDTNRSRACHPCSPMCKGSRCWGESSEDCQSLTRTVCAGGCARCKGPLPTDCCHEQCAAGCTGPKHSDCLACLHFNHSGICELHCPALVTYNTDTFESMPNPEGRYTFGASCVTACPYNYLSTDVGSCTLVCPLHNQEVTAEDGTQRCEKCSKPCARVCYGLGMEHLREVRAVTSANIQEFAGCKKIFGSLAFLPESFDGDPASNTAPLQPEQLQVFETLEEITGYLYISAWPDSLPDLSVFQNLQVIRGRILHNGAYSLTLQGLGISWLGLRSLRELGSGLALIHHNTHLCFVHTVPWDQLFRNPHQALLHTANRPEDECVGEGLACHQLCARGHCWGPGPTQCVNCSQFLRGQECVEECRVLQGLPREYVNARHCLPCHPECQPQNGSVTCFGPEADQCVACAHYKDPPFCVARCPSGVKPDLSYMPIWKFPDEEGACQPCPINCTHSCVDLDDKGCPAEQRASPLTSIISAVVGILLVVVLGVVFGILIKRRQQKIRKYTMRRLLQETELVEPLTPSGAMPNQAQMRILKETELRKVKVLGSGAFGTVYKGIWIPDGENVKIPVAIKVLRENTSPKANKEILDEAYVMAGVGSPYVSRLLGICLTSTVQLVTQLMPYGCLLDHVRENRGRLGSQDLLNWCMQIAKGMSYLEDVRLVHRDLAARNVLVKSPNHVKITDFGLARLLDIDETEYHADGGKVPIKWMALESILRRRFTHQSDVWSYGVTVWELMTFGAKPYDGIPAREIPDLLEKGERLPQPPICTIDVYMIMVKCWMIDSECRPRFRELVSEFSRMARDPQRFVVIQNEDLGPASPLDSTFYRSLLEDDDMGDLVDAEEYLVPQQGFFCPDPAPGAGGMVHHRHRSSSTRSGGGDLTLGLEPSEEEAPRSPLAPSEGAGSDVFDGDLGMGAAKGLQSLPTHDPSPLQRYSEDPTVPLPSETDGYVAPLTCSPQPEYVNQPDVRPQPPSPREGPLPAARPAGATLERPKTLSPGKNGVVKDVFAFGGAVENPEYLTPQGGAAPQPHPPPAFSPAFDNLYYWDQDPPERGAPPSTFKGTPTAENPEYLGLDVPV

NCI-H1975 [3] = experiment: cells; type: functional, cell-based; conditions: Homo sapiens, NCI-H1975, 48 h
[4] = target: Epidermal growth factor receptor (Homo sapiens, UniProt P00533);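 note: inhibition of wild-type EGFR read out by HTRF, with a 5 min incubation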
Epidermal growth factor receptor (Homo sapiens, UniProt P00533), sequence (P00533 whole entry): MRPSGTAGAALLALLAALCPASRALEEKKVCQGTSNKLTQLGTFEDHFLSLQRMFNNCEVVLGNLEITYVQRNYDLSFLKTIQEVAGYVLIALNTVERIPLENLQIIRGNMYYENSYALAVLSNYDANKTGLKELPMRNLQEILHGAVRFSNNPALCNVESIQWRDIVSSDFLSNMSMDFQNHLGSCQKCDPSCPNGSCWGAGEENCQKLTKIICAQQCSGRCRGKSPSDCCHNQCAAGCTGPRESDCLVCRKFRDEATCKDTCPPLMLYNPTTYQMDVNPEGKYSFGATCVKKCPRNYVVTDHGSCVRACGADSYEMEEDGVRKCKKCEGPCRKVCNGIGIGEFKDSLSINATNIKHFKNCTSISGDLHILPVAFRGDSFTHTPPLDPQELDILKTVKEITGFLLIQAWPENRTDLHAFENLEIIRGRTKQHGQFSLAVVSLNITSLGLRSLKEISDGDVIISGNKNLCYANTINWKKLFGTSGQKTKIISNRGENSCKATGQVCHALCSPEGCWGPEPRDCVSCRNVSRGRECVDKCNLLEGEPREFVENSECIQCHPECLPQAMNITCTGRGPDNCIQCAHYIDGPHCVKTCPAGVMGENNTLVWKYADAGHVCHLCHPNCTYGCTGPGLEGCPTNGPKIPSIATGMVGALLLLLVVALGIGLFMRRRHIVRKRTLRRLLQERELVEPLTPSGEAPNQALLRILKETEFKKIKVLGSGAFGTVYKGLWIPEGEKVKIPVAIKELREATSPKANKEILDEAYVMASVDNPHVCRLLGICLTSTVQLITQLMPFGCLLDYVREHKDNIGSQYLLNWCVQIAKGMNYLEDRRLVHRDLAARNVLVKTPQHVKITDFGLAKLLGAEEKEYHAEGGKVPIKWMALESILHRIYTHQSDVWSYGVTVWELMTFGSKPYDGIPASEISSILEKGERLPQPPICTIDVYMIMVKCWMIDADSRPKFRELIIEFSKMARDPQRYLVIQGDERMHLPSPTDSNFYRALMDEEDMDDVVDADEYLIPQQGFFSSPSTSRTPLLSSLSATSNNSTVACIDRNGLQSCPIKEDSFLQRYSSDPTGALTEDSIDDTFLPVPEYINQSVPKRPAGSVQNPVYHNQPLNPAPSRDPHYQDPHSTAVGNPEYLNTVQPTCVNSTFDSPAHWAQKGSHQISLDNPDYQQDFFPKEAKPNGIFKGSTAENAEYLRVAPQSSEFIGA

SW-620 = experiment: Growth inhibition of human SW620 cells at 5 uM; type: functional; conditions: read-out: GI
[5] = Intrinsic clearance in mouse liver microsomes assessed per mg protein at 1 uM in presence of NADPH after 0.5 to 30 mins by LC/MS/MS method; type: ADME; conditions: read-out: CLH
[6] = AUC (0 to infinity) in BALB/c mouse at 10 mg/kg, po after 24 hrs by LC/MS/MS method; type: ADME, organism-based, Plasma; set-up: dose 10 mg/kg, route oral, time infinity; conditions: BALB/c, plasma
Cytochrome P450 1A2 = target: T1, Cytochrome P450 1A2 (Homo sapiens, UniProt P05177); experiment: Inhibition of CYP1A2 in human hepatic microsomes after 20 mins by LC/MS/MS method; type: ADME, Liver
T1 sequence (P05177 whole entry): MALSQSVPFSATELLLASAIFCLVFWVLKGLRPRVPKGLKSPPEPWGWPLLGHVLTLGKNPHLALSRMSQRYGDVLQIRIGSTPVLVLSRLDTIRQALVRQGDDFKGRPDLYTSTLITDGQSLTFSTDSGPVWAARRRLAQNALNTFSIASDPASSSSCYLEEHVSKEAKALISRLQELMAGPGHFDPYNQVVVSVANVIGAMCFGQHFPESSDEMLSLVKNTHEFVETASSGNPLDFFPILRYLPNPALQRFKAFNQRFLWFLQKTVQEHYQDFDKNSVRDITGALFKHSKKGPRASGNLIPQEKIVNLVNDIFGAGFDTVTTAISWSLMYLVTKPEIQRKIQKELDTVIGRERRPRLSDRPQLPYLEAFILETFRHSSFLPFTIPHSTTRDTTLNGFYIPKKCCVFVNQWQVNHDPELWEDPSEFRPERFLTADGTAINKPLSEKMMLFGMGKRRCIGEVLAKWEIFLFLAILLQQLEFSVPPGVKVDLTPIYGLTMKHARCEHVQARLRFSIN

Cytochrome P450 3A4 = Cytochrome P450 3A4 (Homo sapiens, UniProt P08684); experiment: Inhibition of CYP3A4 in human hepatic microsomes after 20 mins by LC/MS/MS method; type: ADME, Liver
[7] = Intrinsic clearance in rat liver microsomes assessed per mg protein at 1 uM in presence of NADPH after 0.5 to 30 mins by LC/MS/MS method; type: ADME; conditions: read-out: CLH
[8] = Ratio of drug level in lung to plasma in BALB/c mouse at 30 mg/kg, po after 6 hrs by LC/MS/MS method; type: ADME, organism-based; set-up: dose 30 mg/kg, route oral
Procedure, shortened: (§1)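 BALB/c mice received a single oral dose of 30 mg/kg. Drug concentrations in lung, brain and plasma were measured at multiple time points over 6 h. Mean tissue levels are expressed as a lung/plasma/brain ratio, with plasma set to 1.0.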

Cytochrome P450 2C19 = Cytochrome P450 2C19 (Homo sapiens, UniProt P33261); experiment: Inhibition of CYP2C19 in human hepatic microsomes after 20 mins by LC/MS/MS method; type: ADME, Liver
Cytochrome P450 2D6 = Cytochrome P450 2D6 (Homo sapiens, UniProt P10635); experiment: Inhibition of CYP2D6 in human hepatic microsomes after 20 mins by LC/MS/MS method; type: ADME, Liver
[9] = Ratio of drug level in brain to plasma in BALB/c mouse at 30 mg/kg, po after 6 hrs by LC/MS/MS method; type: ADME, organism-based; set-up: dose 30 mg/kg, route oral; conditions: read-out: BPR
Procedure, shortened: as §1

[10] = Intrinsic clearance in dog liver microsomes assessed per mg protein at 1 uM in presence of NADPH after 0.5 to 30 mins by LC/MS/MS method; type: ADME, Canis lupus familiaris; conditions: read-out: CLH
NCI-H1975 [11] = experiment: Antitumor activity against human NCI-H1975 cells xenografted in nude mouse assessed as reduction in tumor growth at 15 to 60 mg/kg/day, ig relative to untreated control; type: functional, organism-based
Mus musculus = experiment: Apparent volume of distribution in BALB/c mouse at 10 mg/kg, po after 24 hrs by LC/MS/MS method; type: ADME, organism-based; set-up: dose 10 mg/kg, route oral; conditions: in vivo
[12] = Apparent clearance in BALB/c mouse at 10 mg/kg, po after 24 hrs by LC/MS/MS method; type: ADME, organism-based; set-up: dose 10 mg/kg, route oral; conditions: BALB/c, in vivo, read-out: CL(app)
hERG (KCNH2) [13] = target: T2, hERG (KCNH2) (Homo sapiens, UniProt Q12809); experiment: Inhibition of human ERG assessed as reduction in channel currents at 10 uM
T2 sequence (Q12809 whole entry): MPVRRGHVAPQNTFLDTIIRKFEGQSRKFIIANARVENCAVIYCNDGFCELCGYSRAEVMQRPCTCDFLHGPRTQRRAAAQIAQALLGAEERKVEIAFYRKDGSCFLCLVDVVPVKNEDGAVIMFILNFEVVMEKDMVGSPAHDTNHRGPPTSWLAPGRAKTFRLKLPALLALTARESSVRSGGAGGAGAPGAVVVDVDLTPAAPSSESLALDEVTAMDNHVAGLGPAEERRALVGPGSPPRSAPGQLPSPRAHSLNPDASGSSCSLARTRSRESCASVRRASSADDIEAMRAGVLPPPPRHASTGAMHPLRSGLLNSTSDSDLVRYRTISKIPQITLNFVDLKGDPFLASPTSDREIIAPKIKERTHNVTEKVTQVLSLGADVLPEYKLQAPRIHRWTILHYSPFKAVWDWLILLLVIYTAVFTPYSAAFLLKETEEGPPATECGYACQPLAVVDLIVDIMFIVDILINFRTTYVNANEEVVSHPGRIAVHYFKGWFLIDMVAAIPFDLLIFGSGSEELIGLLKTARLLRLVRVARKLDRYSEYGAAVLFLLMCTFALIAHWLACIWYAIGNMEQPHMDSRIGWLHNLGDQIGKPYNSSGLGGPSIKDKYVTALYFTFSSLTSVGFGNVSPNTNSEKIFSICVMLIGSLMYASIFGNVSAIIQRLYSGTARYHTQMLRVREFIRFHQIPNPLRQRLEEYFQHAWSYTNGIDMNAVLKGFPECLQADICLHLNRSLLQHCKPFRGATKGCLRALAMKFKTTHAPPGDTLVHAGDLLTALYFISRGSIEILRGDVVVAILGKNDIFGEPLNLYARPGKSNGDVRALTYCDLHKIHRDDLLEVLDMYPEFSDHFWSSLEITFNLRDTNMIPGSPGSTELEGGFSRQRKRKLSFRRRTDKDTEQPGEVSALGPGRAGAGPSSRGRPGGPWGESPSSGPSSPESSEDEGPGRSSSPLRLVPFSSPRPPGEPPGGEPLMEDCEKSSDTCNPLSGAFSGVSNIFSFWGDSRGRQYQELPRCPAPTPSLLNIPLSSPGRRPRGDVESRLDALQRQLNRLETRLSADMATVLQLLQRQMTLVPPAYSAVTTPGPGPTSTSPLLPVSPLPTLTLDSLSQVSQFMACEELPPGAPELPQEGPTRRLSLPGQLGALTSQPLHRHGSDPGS

NCI-H1975 [14] = experiment: Antitumor activity against human NCI-H1975 cells xenografted in nude mouse assessed as reduction in tumor growth at 30 mg/kg/day, ig relative to untreated control; type: functional; conditions: route intragastric
NCI-H1975 [15] = experiment: Toxicity in human NCI-H1975 cells xenografted nude mouse assessed as induction of mortality at 30 mg/kg/day, ig; type: organism-based; set-up: route intragastric; conditions: in vivo, po
Procedure, shortened: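 H1975 NSCLC xenografts set up by subcutaneous inoculation of 3.0 × 10⁷ cells into nude mice. Dosing began at mean tumour size 50−150 mm³. Randomised mice received compound by ig gavage […] for 9 days. Vehicle control was 0.5% CMC-Na + 0.4% Tween80 at 10 mL/kg. Mortality and body weight were monitored during treatment.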

NCI-H1975 [16] = experiment: Antitumor activity against human NCI-H1975 cells xenografted in nude mouse assessed as reduction in tumor growth at 60 mg/kg/day, ig relative to untreated control; type: functional; conditions: route intragastric
[17] = Oral bioavailability in BALB/c mouse at 10 mg/kg after 24 hrs by LC/MS/MS method; type: ADME, organism-based; conditions: in vivo
NCI-H1975 [18] = experiment: Antitumor activity against human NCI-H1975 cells xenografted in nude mouse assessed as reduction in tumor growth at 15 mg/kg/day, ig relative to untreated control; type: functional; conditions: route intragastric
[19] = Intrinsic clearance in human liver microsomes assessed per mg protein at 1 uM in presence of NADPH after 0.5 to 30 mins by LC/MS/MS method; type: ADME; conditions: read-out: CLH
[20] = Cmax in BALB/c mouse at 10 mg/kg, po after 24 hrs by LC/MS/MS method; type: ADME, organism-based; set-up: dose 10 mg/kg, route oral; conditions: in vivo
[21] = Intrinsic clearance in monkey liver microsomes assessed per mg protein at 1 uM in presence of NADPH after 0.5 to 30 mins by LC/MS/MS method; type: ADME, Macaca mulatta; conditions: rhesus monkey, read-out: CLH
Cytochrome P450 2C9 = Cytochrome P450 2C9 (Homo sapiens, UniProt P11712); experiment: Inhibition of CYP2C9 in human hepatic microsomes after 20 mins by LC/MS/MS method; type: ADME, Liver
hERG (KCNH2) [22] = target: T2, hERG (KCNH2); experiment: Inhibition of human ERG assessed as reduction in channel currents at 1 uM

Epidermal growth factor receptor (Homo sapiens, UniProt P00533, T790M), sequence (P00533 25-1210 T790M limits assumed): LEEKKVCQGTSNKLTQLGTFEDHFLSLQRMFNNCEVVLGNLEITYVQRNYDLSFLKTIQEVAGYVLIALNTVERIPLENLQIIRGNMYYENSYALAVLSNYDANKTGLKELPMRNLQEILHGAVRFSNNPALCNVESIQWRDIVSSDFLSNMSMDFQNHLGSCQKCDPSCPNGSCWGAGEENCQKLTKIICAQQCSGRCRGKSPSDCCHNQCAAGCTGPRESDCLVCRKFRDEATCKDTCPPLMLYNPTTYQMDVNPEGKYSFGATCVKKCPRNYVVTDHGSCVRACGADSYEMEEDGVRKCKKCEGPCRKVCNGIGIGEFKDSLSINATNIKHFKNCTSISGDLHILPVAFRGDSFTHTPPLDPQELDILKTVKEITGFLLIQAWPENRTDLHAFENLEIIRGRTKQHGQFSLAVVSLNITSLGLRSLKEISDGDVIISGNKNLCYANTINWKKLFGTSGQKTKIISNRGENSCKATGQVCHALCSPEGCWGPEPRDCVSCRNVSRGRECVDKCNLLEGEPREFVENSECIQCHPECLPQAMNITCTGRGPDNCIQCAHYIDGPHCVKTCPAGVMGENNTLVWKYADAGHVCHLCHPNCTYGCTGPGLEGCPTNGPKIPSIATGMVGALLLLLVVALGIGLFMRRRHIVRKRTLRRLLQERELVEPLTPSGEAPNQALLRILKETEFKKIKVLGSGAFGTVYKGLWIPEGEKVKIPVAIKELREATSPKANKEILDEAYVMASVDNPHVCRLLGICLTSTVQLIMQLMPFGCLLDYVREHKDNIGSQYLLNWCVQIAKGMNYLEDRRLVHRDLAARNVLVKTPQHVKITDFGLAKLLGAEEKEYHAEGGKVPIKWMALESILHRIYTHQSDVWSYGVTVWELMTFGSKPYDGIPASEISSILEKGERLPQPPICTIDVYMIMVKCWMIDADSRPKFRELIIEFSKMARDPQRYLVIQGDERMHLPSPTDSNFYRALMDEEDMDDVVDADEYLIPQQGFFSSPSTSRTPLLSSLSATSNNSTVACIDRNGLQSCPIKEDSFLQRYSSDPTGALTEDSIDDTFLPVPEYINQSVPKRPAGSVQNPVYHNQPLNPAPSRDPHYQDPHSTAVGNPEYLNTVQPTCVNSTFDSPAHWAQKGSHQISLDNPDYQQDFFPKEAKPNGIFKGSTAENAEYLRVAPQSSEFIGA

Compound: COc1cc2ncnc(Nc3ccc(F)c(Cl)c3)c2cc1NC(=O)/C(F)=C/CN1CCOCC1
IC50 [1]: 59.8 nM
IC50 (A-431): 2630 nM
IC50 [2]: 1540 nM
IC50 (NCI-H1975 [3]): 2020 nM

Compound: COc1cc2ncnc(Nc3cccc(Br)c3)c2cc1NC(=O)/C(F)=C/CN(C)C
IC50 [1]: 8.3 nM
IC50 (A-431): 2100 nM
IC50 [4]: 2.6 nM
IC50 (NCI-H1975 [3]): 3300 nM

Compound: COc1cccc2c1C(=O)c1c(O)c3c(c(O)c1C2=O)C[C@@](O)(C(=O)CO)C[C@@H]3O[C@H]1C[C@H](N)[C@H](O)[C@H](C)O1 [DOXORUBICIN]
inhibition of growth at 5 µM (SW-620): 79.8%

Compound: CCOc1cc2ncnc(Nc3ccc(Oc4ccc(C)nc4)c(Cl)c3)c2cc1NC(=O)/C(F)=C\CN1CCCCC1
IC50 (A-431): 24800 nM
IC50 [4]: 39.2 nM
IC50 (NCI-H1975 [3]): 6420 nM

Compound: O=C(Nc1cc2c(Nc3ccc(F)c(Cl)c3)ncnc2cc1O[C@H]1CCOC1)/C(F)=C\CN1CCOCC1
IC50 (A-431): 10900 nM
IC50 (NCI-H1975 [3]): 3010 nM

Compound: CCOc1cc2ncnc(Nc3ccc(Oc4ccc(C)nc4)c(Cl)c3)c2cc1NC(=O)/C(F)=C\CN(C)C
IC50 (A-431): 5900 nM
IC50 [4]: 9.5 nM
IC50 (NCI-H1975 [3]): 2940 nM

Compound: CN(C)C/C=C(\F)C(=O)Nc1cc2c(Nc3ccc(F)c(Cl)c3)ncnc2cc1O[C@H]1CCOC1
IC50 [1]: 5.52 nM
microsomal CLint at 1 µM [5]: 12 µL/min/mg
AUC(0-inf) [6]: 10.4 µM·h
IC50 (Cytochrome P450 1A2): > 10000 nM
IC50 (Cytochrome P450 3A4): > 10000 nM
microsomal CLint at 1 µM [7]: 14 µL/min/mg
Kp at 6 h [8]: 25
IC50 (Cytochrome P450 2C19): > 10000 nM
IC50 (Cytochrome P450 2D6): > 10000 nM
Kp at 6 h [9]: 0.79
microsomal CLint at 1 µM [10]: 39 µL/min/mg
inhibition (NCI-H1975 [11]): Dose-dependent effect
Vz (Mus musculus): 9.69 L/kg
CL/F [12]: 30 mL/min/kg
inhibition at 10 µM (hERG (KCNH2) [13]): 14.8%
T/C (NCI-H1975 [14]): 19.5%
Activity (NCI-H1975 [15]): Non-toxic
T/C (NCI-H1975 [16]): 9.4%
bioavailability [17]: 84.7%
IC50 (A-431): 130 nM
T/C (NCI-H1975 [18]): 42.5%
microsomal CLint at 1 µM [19]: 2 µL/min/mg
Cmax [20]: 940 nM
inhibition of growth at 5 µM (SW-620): 11.5%
microsomal CLint at 1 µM [21]: 31 µL/min/mg
IC50 (Cytochrome P450 2C9): > 10000 nM
IC50 [2]: 149 nM
inhibition at 1 µM (hERG (KCNH2) [22]): 0%
IC50 (NCI-H1975 [3]): 1240 nM

Next, values leading:

IC50 (A-431): 830 nM
IC50 (NCI-H1975 [3]): 1110 nM
Compound: COc1cc2ncnc(Nc3ccc(F)c(Cl)c3)c2cc1NC(=O)/C(F)=C\CN1CCOCC1

IC50 [1]: 3.5 nM
IC50 (A-431): 750 nM
IC50 [4]: 3.6 nM
IC50 (NCI-H1975 [3]): 1190 nM
Compound: CCOc1cc2ncnc(Nc3ccc(OCC4CC4)c(Cl)c3)c2cc1NC(=O)/C(F)=C/CN(C)C

IC50 (A-431): 1800 nM
IC50 [4]: 2.55 nM
IC50 (NCI-H1975 [3]): 710 nM
Compound: O=C(Nc1cc2c(Nc3ccc(F)c(Cl)c3)ncnc2cc1O[C@H]1CCOC1)/C(F)=C\CN1CCCCC1

IC50 [1]: 16.4 nM
IC50 (A-431): 1560 nM
IC50 [4]: 2.6 nM
IC50 (NCI-H1975 [3]): 290 nM
Compound: O=C(Nc1cc2c(Nc3ccc(F)c(Cl)c3)ncnc2cc1O[C@H]1CCOC1)/C(F)=C/CN1CCCCC1

IC50 (A-431): 1690 nM
IC50 [4]: 1.3 nM
IC50 (NCI-H1975 [3]): 2000 nM
Compound: COc1cc2ncnc(Nc3ccc(OCc4cccc(F)c4)c(Cl)c3)c2cc1NC(=O)/C(F)=C\CN(C)C
